Measured values from ChEMBL document CHEMBL4043182, “On the synthesis of quinone-based BODIPY hybrids: New insights on antitumor activity and mechanism of action in cancer cells” (Bioorg Med Chem Lett, 2017).
The source made the active and inactive calls. The calls are words filed in the database; no cut-off is given here.

How the values were obtained:
[1] = Selective index, ratio of IC50 for chinese hamster V79 cells to IC50 for human PC3 cells
Summary of the method: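 Selectivity index is the ratio of the IC50 in a non-cancer murine line (V79 or L929) to the IC50 in the cancer line. […] MTT was 0.5 mg/mL for 3 h, formazan dissolved in DMSO and read at 595 nm as % of control. IC50s were derived by nonlinear regression; triplicate, at least three repeats.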

[2] = test system: HCT-116; test: Induction of lipid peroxidation in human HCT116 cells assessed as increase in MDA levels at 2.5 to 10 uM treated 24 hrs post NAC addition measured after 24 hrs by TBARS assay; format: functional, cell-based
Summary of the method: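 TBARS: cells were exposed 24 h, with or without 24 h prior 5 mM NAC, and lysed in Tris-HCl. Lysate was heated with TCA/0.25 M HCl and 6.7 mg/mL TBA for 15 min at 100 °C, centrifuged, and read at 532 nm. Hydrolyzed tetramethoxypropane served as standard, with values normalized to protein. H2O2 (10 µM) was the positive control. Three independent experiments in triplicate; ANOVA/Tukey.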

[3] = test system: SF-295; test: Induction of oxidative stress in human SF295 cells assessed as total intracellular thiol levels at 5 uM after 24 hrs by spectrophotometric analysis (reference value: 4.51 +/- 0.83 microg/mg); format: functional
[4] = test system: SF-295; test: Induction of oxidative stress in human SF295 cells assessed as GSH to GSSG ratio at 5 uM after 24 hrs by spectrophotometric analysis (reference value: 2.34 +/- 0.56 microg/mg); format: functional
[5] = test system: HCT-116; test: Induction of oxidative stress in human HCT116 cells assessed as GSH to GSSG ratio at 5 uM treated 24 hrs post NAC addition measured after 24 hrs by spectrophotometric analysis (reference value: 3.09 +/- 0.33 microg/mg); format: functional
[6] = test system: L929; test: Induction of oxidative stress in mouse L929 cells assessed as total GSSG levels at 5 uM after 24 hrs by spectrophotometric analysis (reference value: 1.05 +/- 0.33 microg/mg); format: cell-based; conditions: l929, 24 h
[7] = test system: L929; test: Induction of oxidative stress in mouse L929 cells assessed as total GSSG levels at 5 uM treated 24 hrs post NAC addition measured after 24 hrs by spectrophotometric analysis (reference value: 1.05 +/- 0.33 microg/mg); format: cell-based; conditions: l929, 24 h

Activity [6]: 2.27 µg/mg
Activity [7]: 1.24 µg/mg
SMILES: CC1(C)OC2=C(C(=O)C(=O)c3ccccc32)C1n1cc(CNC2=[N+]3C(=C(c4ccccc4)c4ccc(Cl)n4[B-]3(F)F)C=C2)nn1 (configuration not stated)
Ratio IC50 [1]: 1.7
Activity [2]: inactive
Activity [3]: 3.44 µg/mg
Activity [4]: 0.39 µg/mg
Activity [5]: 2.63 µg/mg
